Assay outcomes (PubChem)
Only some compounds are listed: those with a hit (about 1.7% of all), similar ones and a draw of the others.
ZTA counter = counter-screen for EBNA-1 inhibitors: inhibitors of Epstein-Barr virus ZTA; ZTA-DNA binding, fluorescence polarization; P03206; 320,000 tested, 0.15% active; inhibition, % at 11 µM; in the data active = inhibition above about 33%
PREPL inh = inhibits the human prolyl oligopeptidase-like enzyme; inhibition, % at 5.96 µM; 320,000 tested, 0.68% active; recombinant PREPL, fluorescence polarization activity-based probe; Q4J6C6; in the data active = inhibition above about 43%
Apaf-1 inh = blocks human Apaf-1 apoptosome activity; O14727; reconstituted apoptosome caspase-3 activity, DEVD-Rh110 fluorescence; inhibition, % at 20 µM; 330,000 tested, 0.71% active; AID 489030; active = inhibition of at least 40% at 20 µM
Target sequence (O14727 whole entry, looked up): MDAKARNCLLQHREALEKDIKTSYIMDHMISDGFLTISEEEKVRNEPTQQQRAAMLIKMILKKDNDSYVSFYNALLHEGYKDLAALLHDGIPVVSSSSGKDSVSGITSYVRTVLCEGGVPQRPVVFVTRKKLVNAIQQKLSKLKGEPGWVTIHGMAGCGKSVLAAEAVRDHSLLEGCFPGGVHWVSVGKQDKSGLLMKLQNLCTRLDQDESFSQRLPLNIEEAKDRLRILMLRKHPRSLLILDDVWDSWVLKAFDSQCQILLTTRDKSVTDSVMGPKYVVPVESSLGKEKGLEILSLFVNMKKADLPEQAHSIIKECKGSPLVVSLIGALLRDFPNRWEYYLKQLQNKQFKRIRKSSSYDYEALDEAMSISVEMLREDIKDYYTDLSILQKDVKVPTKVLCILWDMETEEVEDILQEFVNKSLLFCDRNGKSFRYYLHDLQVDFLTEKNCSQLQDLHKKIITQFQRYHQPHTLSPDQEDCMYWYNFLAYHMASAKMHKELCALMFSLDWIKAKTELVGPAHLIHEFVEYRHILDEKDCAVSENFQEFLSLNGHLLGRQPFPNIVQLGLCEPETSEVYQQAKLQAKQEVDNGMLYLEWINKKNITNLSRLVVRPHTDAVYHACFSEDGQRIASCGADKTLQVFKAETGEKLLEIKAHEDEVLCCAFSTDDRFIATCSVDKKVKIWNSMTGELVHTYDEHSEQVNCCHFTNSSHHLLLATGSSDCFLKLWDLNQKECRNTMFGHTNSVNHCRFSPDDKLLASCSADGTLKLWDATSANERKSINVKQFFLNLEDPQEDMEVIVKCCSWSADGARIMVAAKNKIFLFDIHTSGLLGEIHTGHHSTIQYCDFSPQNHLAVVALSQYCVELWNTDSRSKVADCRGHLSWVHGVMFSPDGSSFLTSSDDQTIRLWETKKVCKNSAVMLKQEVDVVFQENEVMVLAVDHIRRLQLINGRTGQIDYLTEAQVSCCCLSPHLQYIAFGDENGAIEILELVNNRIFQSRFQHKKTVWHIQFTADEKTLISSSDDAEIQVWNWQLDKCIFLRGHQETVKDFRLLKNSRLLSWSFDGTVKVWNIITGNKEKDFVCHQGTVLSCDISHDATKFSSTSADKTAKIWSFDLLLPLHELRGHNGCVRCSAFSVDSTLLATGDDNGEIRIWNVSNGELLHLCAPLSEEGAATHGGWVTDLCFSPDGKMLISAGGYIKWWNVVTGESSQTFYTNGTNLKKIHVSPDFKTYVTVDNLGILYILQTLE
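Medium: Hepes buffer, pH 7.5 / System: biochemical Apaf-1 apoptosome reconstitution / Measured by: Rh110 fluorescence, excitation 480 nm, emission 540 nm / Times: compound with Apaf-1, dATP, procaspase-3 30 min, then 50 min reaction, room temperature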
UBC13 inh = inhibitors of human UBC13 polyubiquitin chain formation | P61088 | TR-FRET | inhibition, % at 20 µM | 330,000 tested, 0.47% active | AID 485273; in the data active = inhibition above about 45%, passing the limit was not always enough
EBNA-1 inh = blocks EBNA-1 binding to DNA. EBNA-1 DNA binding, fluorescence polarization. inhibition, % at 14.8 µM. 300,000 tested, 0.34% active; in the data active = inhibition above about 28%
Casp3 UBC13 ctr = counter-screen for UBC13 inhibitors: human caspase-3 inhibition; shares compounds with UBC13 inh; Recombinant caspase-3, Caspase-Glo 3/7 luminescence, 60 min; inhibition, % at 20 µM; 1,400 tested, 4% active;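 active = mean inhibition across replicates above about 26%, limit read from the data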
UBC13 confirm = human UBC13 polyubiquitin inhibition, confirmed; shares compounds with UBC13 inh; UBC13 polyubiquitination, TR-FRET, biochemical; inhibition, % at 10 µM; 1,400 tested, 68% active; in the data active = inhibition above about 45%
Numbers stand for hits.

Results for CCOC(=O)c1ccc(NC(=O)c2nc[nH]c2C(=O)N[C@@H](CC(C)C)C(=O)OC(C)(C)C)cc1 ?
ZTA counter: inactive; PREPL inh: inactive; Apaf-1 inh: inactive; UBC13 inh: inactive; EBNA-1 inh: inactive

How did CCCCN(CC)CCCNC(=O)c1cc2c(=O)n(C)c3ccccc3c2n1C do in these assays?
ZTA counter: inactive; PREPL inh: inactive; Apaf-1 inh: inactive; UBC13 inh: 49; EBNA-1 inh: inactive; Casp3 UBC13 ctr: inactive; UBC13 confirm: inactive

What do the screens show for `CC(C)NC(=O)CN(c1cccc([N+](=O)[O-])c1)S(=O)(=O)c1ccccc1`?
ZTA counter: inactive; PREPL inh: inactive; Apaf-1 inh: inactive; UBC13 inh: inactive; EBNA-1 inh: inactive

How did Nc1c(C(=O)Nc2ccc3c(c2)OCCO3)nnn1Cc1ccc(Cl)cc1 do in these assays?
ZTA counter: inactive; PREPL inh: inactive; Apaf-1 inh: inactive; UBC13 inh: inactive; EBNA-1 inh: inactive

What do the screens show for `O=C(NCC1CCN(Cc2ccc(F)cc2)CC1)C1CCCN(c2ncnc3c2nc2n3CCCCC2)C1` (stereo not given)?
ZTA counter: inactive; PREPL inh: inactive; Apaf-1 inh: inactive; UBC13 inh: 78.5; EBNA-1 inh: inactive; Casp3 UBC13 ctr: inactive; UBC13 confirm: 95.4

Results for N#Cc1c(C#N)c(O)c2ccccc2c1O ?
ZTA counter: inactive; PREPL inh: inactive; Apaf-1 inh: inactive; UBC13 inh: inactive; EBNA-1 inh: inactive

How did CN1CCN(C2Cc3cc(F)ccc3Sc3ccc(Cl)cc32)CC1 (stereo not given) do in these assays?
ZTA counter: inactive; PREPL inh: inactive; Apaf-1 inh: inactive; UBC13 inh: inactive; EBNA-1 inh: inactive

What do the screens show for `O=C(COc1ccccc1)Nc1nnc(-c2ccc(F)cc2)o1`?
ZTA counter: inactive; PREPL inh: inactive; Apaf-1 inh: inactive; UBC13 inh: inactive; EBNA-1 inh: inactive

What do the screens show for `COC(=O)c1cn(NC(=O)c2ccc(OC)c(OC)c2)c(=O)c2ccccc12`?
ZTA counter: inactive; PREPL inh: inactive; Apaf-1 inh: inactive; UBC13 inh: inactive; EBNA-1 inh: inactive

How did CC(C)N1CCc2c(sc(NC(=O)c3cc(-c4cccs4)nc4ccccc34)c2C(N)=O)C1 do in these assays?
ZTA counter: inactive; PREPL inh: inactive; Apaf-1 inh: 61; UBC13 inh: 54; EBNA-1 inh: inactive; Casp3 UBC13 ctr: inactive; UBC13 confirm: 49

How did CC(C)(C)c1ccc2c(c1)C(=O)c1ccccc1C2=O do in these assays?
ZTA counter: inactive; PREPL inh: inactive; Apaf-1 inh: inactive; UBC13 inh: 54; EBNA-1 inh: inactive; Casp3 UBC13 ctr: 96; UBC13 confirm: inactive

What do the screens show for `NC1=NC[C@H](Cc2ccc(O)cc2)N1CC1CCCCC1`?
ZTA counter: inactive; PREPL inh: inactive; Apaf-1 inh: inactive; UBC13 inh: inactive; EBNA-1 inh: inactive

What do the screens show for `CCN(CC)CCC(c1ccc(N(C)C)cc1)c1c(OC)cc(OC)c2c(-c3ccccc3)cc(=O)oc12` (stereo not given)?
ZTA counter: inactive; PREPL inh: inactive; Apaf-1 inh: inactive; UBC13 inh: 50; EBNA-1 inh: inactive; Casp3 UBC13 ctr: inactive; UBC13 confirm: inactive

How did CCCN(CCC)CCNC(=O)c1cc2c(=O)n(CC)c3ccccc3c2s1 do in these assays?
ZTA counter: inactive; PREPL inh: inactive; Apaf-1 inh: inactive; UBC13 inh: 73; EBNA-1 inh: inactive; Casp3 UBC13 ctr: inactive; UBC13 confirm: 74

What do the screens show for `CCOC(=O)c1c(-c2ccccc2)oc2ccc(OCC(O)CNCCN(C)C)cc12` (stereo not given)?
ZTA counter: inactive; PREPL inh: inactive; Apaf-1 inh: inactive; UBC13 inh: 53; EBNA-1 inh: inactive; Casp3 UBC13 ctr: inactive; UBC13 confirm: 56

What do the screens show for `O=C(NCc1ccccn1)c1ccc(CNS(=O)(=O)c2cccc(C(F)(F)F)c2)cc1`?
ZTA counter: inactive; PREPL inh: inactive; Apaf-1 inh: inactive; UBC13 inh: inactive; EBNA-1 inh: inactive

Results for Cc1ccc(NC(=O)CN(C)C(=O)c2ccccc2OCc2c(C)noc2C)cc1 ?
ZTA counter: inactive; PREPL inh: inactive; Apaf-1 inh: inactive; UBC13 inh: inactive; EBNA-1 inh: inactive

What do the screens show for `O=C(CC1(O)C(=O)c2ccccc2C1=O)c1ccccc1`?
ZTA counter: inactive; PREPL inh: inactive; Apaf-1 inh: inactive; UBC13 inh: inactive; EBNA-1 inh: inactive

What do the screens show for `O=C(NCC1CCN(Cc2ccc(Cl)cc2)CC1)C1CCCN(c2ncnc3c2nc2n3CCCCC2)C1` (stereo not given)?
ZTA counter: inactive; PREPL inh: inactive; Apaf-1 inh: inactive; UBC13 inh: 78.5; EBNA-1 inh: inactive; Casp3 UBC13 ctr: inactive; UBC13 confirm: 100.9

Results for CCn1c(=S)[nH]c2cc(C(=O)O)ccc21 ?
ZTA counter: inactive; PREPL inh: inactive; Apaf-1 inh: inactive; UBC13 inh: inactive; EBNA-1 inh: inactive

What do the screens show for `CC1=CC2=NC(=O)/C(=C\c3ccc(OC(=O)c4ccco4)cc3)C(=N)N2O1`?
ZTA counter: inactive; PREPL inh: inactive; Apaf-1 inh: inactive; UBC13 inh: inactive; EBNA-1 inh: inactive

Results for CCC(=O)NC(=S)NNC(=O)c1ccc(NC(=O)c2ccccc2)cc1 ?
ZTA counter: inactive; PREPL inh: inactive; Apaf-1 inh: inactive; UBC13 inh: 71; EBNA-1 inh: inactive; Casp3 UBC13 ctr: inactive; UBC13 confirm: 91

What do the screens show for `O=C(OCc1cc(Cl)ccc1OC(F)F)c1cncc(Br)c1`?
ZTA counter: inactive; PREPL inh: inactive; Apaf-1 inh: inactive; UBC13 inh: inactive; EBNA-1 inh: inactive

Results for O=C(N/N=C/c1cccnc1)c1cccc(S(=O)(=O)N2CCCC2)c1 ?
ZTA counter: inactive; PREPL inh: inactive; Apaf-1 inh: inactive; UBC13 inh: inactive; EBNA-1 inh: inactive

How did Cc1nc2ccccc2c(=O)n1/N=C/c1cc(Br)ccc1O do in these assays?
ZTA counter: inactive; PREPL inh: inactive; Apaf-1 inh: inactive; UBC13 inh: inactive; EBNA-1 inh: inactive

What do the screens show for `CCC[C@@H](CN[C@@H](CNC)[C@H](C)CC)NCC1CCC(C(C)(C)C)CC1` (stereo not given in full)?
ZTA counter: inactive; PREPL inh: inactive; Apaf-1 inh: inactive; UBC13 inh: 63.4; EBNA-1 inh: inactive; Casp3 UBC13 ctr: inactive; UBC13 confirm: 60.6

What do the screens show for `O=C(CSc1ccc(-c2nc3ccccc3[nH]2)cn1)Nc1ccc(S(=O)(=O)NC2CC2)cc1`?
ZTA counter: inactive; PREPL inh: inactive; Apaf-1 inh: inactive; UBC13 inh: inactive; EBNA-1 inh: inactive
